Assay outcomes deposited in PubChem BioAssay by several laboratories.
NR1D1 modulator: modulates human Rev-erb alpha binding to DNA | P20393 | Rev-erbα–FITC-DNA binding, fluorescence polarization, 90 min | activity, % at 10 µM | actives 0.79% (n = 370,000) | AID 1259318;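 active means activity above about 14%, limit read from the data; passing the limit was not always enough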
Target sequence (P20393 whole entry, looked up): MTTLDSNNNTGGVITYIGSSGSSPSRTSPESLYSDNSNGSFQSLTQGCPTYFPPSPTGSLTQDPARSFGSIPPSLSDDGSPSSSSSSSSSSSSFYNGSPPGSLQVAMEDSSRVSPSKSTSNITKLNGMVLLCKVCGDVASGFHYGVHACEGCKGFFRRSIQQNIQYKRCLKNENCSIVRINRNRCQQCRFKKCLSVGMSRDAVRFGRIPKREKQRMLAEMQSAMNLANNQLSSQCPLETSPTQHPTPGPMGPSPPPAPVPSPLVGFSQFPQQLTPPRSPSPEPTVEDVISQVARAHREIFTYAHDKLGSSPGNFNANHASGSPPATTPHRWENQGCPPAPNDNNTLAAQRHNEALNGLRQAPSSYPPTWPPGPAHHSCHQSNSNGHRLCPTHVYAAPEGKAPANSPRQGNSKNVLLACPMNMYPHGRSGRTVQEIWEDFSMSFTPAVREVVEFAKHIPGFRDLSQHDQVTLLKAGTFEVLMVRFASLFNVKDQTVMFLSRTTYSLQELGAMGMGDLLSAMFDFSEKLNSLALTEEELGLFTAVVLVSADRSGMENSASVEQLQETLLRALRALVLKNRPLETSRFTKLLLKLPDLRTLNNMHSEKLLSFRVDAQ
PG9 Ab binder: PG9 antibody binding by small molecule; TR-FRET gp120-PG9 antibody binding; inhibition, % at 6.7 µM; actives 0.43% (n = 360,000); AID 624416; in the data active means inhibition above about 8.5%
Rin1 Abl inh: human Rin1-Abl interaction inhibition; P00519+Q13671; TR-FRET Rin1/Abl binding, biochemical; inhibition, % at 7.35 µM; actives 0.4% (n = 360,000); AID 588664; in the data active means inhibition above about 5%, passing the limit was not always enough
Tb MetRS inh: blocks T. brucei methionyl-tRNA synthetase activity | purified T. brucei MetRS, ATP depletion, Kinase-Glo luminescence | AID 624268 | inhibition, % at 11.9 µM | actives 0.4% (n = 360,000);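 active means inhibition above a per-plate cutoff of the control wells' mean inhibition plus 3 SD, cut at about 5.5% in these data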
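Dosing: 11.9 µM single point; system: parasite MetRS enzyme; technique: luminescence of leftover ATP; times: 15 min enzyme-compound preincubation, 2 h reaction, 10 min detection, 25 °C; replicates: each compound tested once; read-out basis: percent inhibition relative to median high and low control wells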
TbMetRS confirm: confirmation of Trypanosoma brucei MetRS inhibitors; shares compounds with Tb MetRS inh; inhibition, % at 11.9 µM; T. brucei MetRS enzyme, luminescence (ATP depletion); actives 93% (n = 1,400); in the data active means inhibition above about 7%
Jurkat cytotox: kills Jurkat cells in T. brucei MetRS counterscreen. shares compounds with Tb MetRS inh. Jurkat cells viability, ATP luminescence. inhibition, % at 8.3 µM. actives 12% (n = 1,400). AID 624413; in the data active means inhibition above about 15%
TbMetRS FP orth: orthogonal test for Trypanosoma brucei MetRS inhibitors | shares compounds with Tb MetRS inh | purified T. brucei MetRS, fluorescence polarization | inhibition, % at 11.9 µM | actives 44% (n = 1,400) | AID 651607; in the data active means inhibition above about 17%
Each line names hits and unclear results; the compound was inactive in the other large screens (follow-up assays come after a bar, where shown). The list is not random: actives were taken first. Their share in the collection is about 1.8%.

COc1ccc(CNC(=O)CSc2nnc3c(n2)[nH]c2ccccc23)cc1	Tb MetRS inh 42 | TbMetRS confirm 81 | Jurkat cytotox inactive | TbMetRS FP orth 75
O=C(CCCOc1ccc(Cl)cc1Cl)N/N=C/c1ccco1	Tb MetRS inh 17 | TbMetRS confirm 52 | Jurkat cytotox inactive | TbMetRS FP orth 57
O=C(Nc1cccc(/C=C/c2ccccn2)c1)c1ccc(-n2cncn2)c([N+](=O)[O-])c1	Tb MetRS inh 23 | TbMetRS confirm 62 | Jurkat cytotox 22 | TbMetRS FP orth 55
O=C(CCCOc1ccc(Cl)cc1Cl)N/N=C/c1ccccc1O	Tb MetRS inh 37 | TbMetRS confirm 80 | Jurkat cytotox 82 | TbMetRS FP orth 76
O=C(CCCOc1ccc(Cl)cc1Cl)N/N=C/c1ccccc1	Tb MetRS inh 12 | TbMetRS confirm 39 | Jurkat cytotox inactive | TbMetRS FP orth 34
O=C(CNC(=O)OCc1ccccc1)NCC(=O)NC(Cc1c[nH]c2ccccc12)C(=O)O (configuration not stated)	none
c1ccc2c(c1)nc(N1CCOCC1)c1c3ccccc3[nH]c21	Tb MetRS inh 12 | TbMetRS confirm inactive | Jurkat cytotox inactive | TbMetRS FP orth inactive
Cc1cc(Cn2nc(-c3ccccc3)cc2C(=O)NCc2cccc(Br)c2)on1	Tb MetRS inh 54 | TbMetRS confirm 84 | Jurkat cytotox inactive | TbMetRS FP orth 68
Cc1ccc(OCC(=O)NNC(=O)C2CCN(c3ncccn3)CC2)cc1	none
CCCCN1C[C@H](CSC)[C@@H](CC(=O)Nc2ccc(Br)cc2)C1=O	Tb MetRS inh 37 | TbMetRS confirm 54 | Jurkat cytotox inactive | TbMetRS FP orth 25
O=C(C/C=N\OCc1ccc([N+](=O)[O-])cc1)Nc1ccc(Br)cc1	Tb MetRS inh 83 | TbMetRS confirm 101 | Jurkat cytotox inactive | TbMetRS FP orth 91
CC1(c2nnnn2-c2ccc3c(c2)OCCO3)CSCC(=O)N1CCc1c[nH]c2ccccc12 (configuration not stated)	none (no result: PG9 Ab binder, Rin1 Abl inh, Tb MetRS inh)
O=C(Cn1cnc2c(oc3nc4c(cc32)CCCC4)c1=O)Nc1ccccc1	none
Cc1ccc(C(=O)NC2CCCN(c3ccc(C(F)(F)F)cn3)C2)cn1 (configuration not stated)	none
O=C(COc1ccc(Cl)cc1Cl)N/N=C/c1ccc[nH]1	Tb MetRS inh 6.6 | TbMetRS confirm 36 | Jurkat cytotox inactive | TbMetRS FP orth 27
Cn1c(N)c(C(=O)c2ccc(Cl)cc2)c(=O)n(C)c1=O	none
O=C1NC[C@H](CCCCN2C[C@H](Cc3ccccc3)N(CCC3CCCCC3)C(=O)C2=O)N(CCc2ccc(O)cc2)C1=O	none (no result: Rin1 Abl inh)
CCC(C(=O)OC)(C(=O)OC)c1ccc([N+](=O)[O-])cc1	none
Fc1ccc2nc(-c3ccc(CN4CCC5(CC4)CNc4ccccc45)cc3)c(-c3ccccc3)nc2c1	none (no result: Rin1 Abl inh, Tb MetRS inh)
CSC[C@H]1CN(CCc2ccccc2)C(=O)[C@@H]1CC(=O)Nc1ccc(Br)cc1	Tb MetRS inh 15 | TbMetRS confirm 37 | Jurkat cytotox inactive | TbMetRS FP orth inactive
Cc1ccc2[nH]c3c(c2c1)CCc1cn[nH]c1-3	Tb MetRS inh 22 | TbMetRS confirm 12 | Jurkat cytotox inactive | TbMetRS FP orth 47
COc1ccccc1CNc1nc(NCc2ccc3occc3c2)c2sccc2n1	none
C/C(=C1/SC(=S)N(CCC(=O)O)C1=O)c1ccc(O)cc1	Tb MetRS inh 26 | TbMetRS confirm 64 | Jurkat cytotox inactive | TbMetRS FP orth 24
CNC(=O)COC(=O)c1ccc(Cl)c(S(=O)(=O)N2CCCC2)c1	none
NC(=O)c1cccc(-c2ccnc3c2CC(C(=O)Nc2ccc(Cl)cc2)O3)c1 (configuration not stated)	Tb MetRS inh 52 | TbMetRS confirm 70 | Jurkat cytotox inactive | TbMetRS FP orth 47
S=c1nc(-c2sccc2OCc2ccc(Cl)cc2Cl)[nH][nH]1	Tb MetRS inh 8.6 | TbMetRS confirm 13 | Jurkat cytotox inactive | TbMetRS FP orth inactive
COc1ccc2cc(OCC(=O)NNC(=O)Nc3ccc(C(C)=O)cc3)ccc2c1	none
CCc1ccc(C2C(=O)c3ccccc3C2=O)cc1	Tb MetRS inh 6.3 | TbMetRS confirm inactive | Jurkat cytotox inactive | TbMetRS FP orth inactive
O=C(Nc1ccc(F)c(F)c1)c1ccc(-n2cncn2)c([N+](=O)[O-])c1	Tb MetRS inh 37 | TbMetRS confirm 58 | Jurkat cytotox inactive | TbMetRS FP orth 29
C[C@H]1COc2c3ccc(I)cc3nn21	none (no result: PG9 Ab binder, Rin1 Abl inh, Tb MetRS inh)
Cc1cc(C)cc(N(CC(=O)Nc2ccc(Br)cc2)S(=O)(=O)c2c(C)[nH]c(=O)[nH]c2=O)c1	Tb MetRS inh 49 | TbMetRS confirm 76 | Jurkat cytotox inactive | TbMetRS FP orth 45
CNC(=O)COC(=O)c1ccc(Cl)c(S(N)(=O)=O)c1	Tb MetRS inh 6.4 | TbMetRS confirm inactive | Jurkat cytotox inactive | TbMetRS FP orth inactive
Cc1cc(Cl)ccc1OCCCC(=O)NNC(=O)c1ccccc1O	Tb MetRS inh 6.0 | TbMetRS confirm 25 | Jurkat cytotox inactive | TbMetRS FP orth 22
O=C(Nc1cc(F)ccc1F)c1ccc(-n2cncn2)c([N+](=O)[O-])c1	Tb MetRS inh 36 | TbMetRS confirm 57 | Jurkat cytotox inactive | TbMetRS FP orth 33
CSC[C@H]1CN(c2ccccc2)C(=O)[C@@H]1CC(=O)Nc1ccc(Br)cc1	Tb MetRS inh 21 | TbMetRS confirm 36 | Jurkat cytotox inactive | TbMetRS FP orth inactive
Cc1cc(C)c2nc(SCC#N)cc(C)c2c1	none
Clc1ccc(-c2ccnc(Oc3ccc4ccccc4c3)n2)cc1	none
O=C(C[C@H]1C[C@@H]2c3cc(NC(=O)Nc4ccccc4F)ccc3O[C@@H]2[C@H](CO)O1)NCc1ccccn1	none
NNC(=O)CSc1nc(-c2ccccc2)cn1-c1ccccc1	Tb MetRS inh 7.2 | TbMetRS confirm inactive | Jurkat cytotox inactive | TbMetRS FP orth inactive
CCOC(=O)c1c(-c2ccc(C)cc2)csc1NC(=O)/C(C#N)=C/c1ccc(O)c(OC)c1	none
COc1ccc(NC(=O)c2ccc(Br)c(S(=O)(=O)N3CCOCC3)c2)cc1	none
CC(=O)c1ccc([C@H](O)[C@H](C)C(=O)N(C)c2ccccc2)cc1	none (no result: PG9 Ab binder, Rin1 Abl inh, Tb MetRS inh)
S=C(N/N=C/c1cccc2ccccc12)Nc1cccc(Cl)c1	Tb MetRS inh 5.8 | TbMetRS confirm inactive | Jurkat cytotox inactive | TbMetRS FP orth inactive
COc1cccc(CNC(=O)CSc2nnc3c(n2)[nH]c2ccc(OC)cc23)c1	none
O=C(CCNC(=O)c1ccc(Cl)cc1)Nc1ccc(Cl)cc1F	none
Cc1cccn2c(=O)c3cc(C(=O)O)n(C)c3nc12	none
COCc1cc(N2CCN(C(=O)OC(C)(C)C)C[C@@H]2C)ccc1N1CC[C@H](O)C1	none (no result: Rin1 Abl inh, Tb MetRS inh)
COc1ccc(OC)c(NC(=O)c2c(NC(=O)CCC(=O)O)sc3c2CCCCC3)c1	none
COC(=O)[C@]12C[C@H](CC(=O)NCC34CC5CC(CC(C5)C3)C4)C(=O)N(CCc3ccc(OC)c(OC)c3)C1=C[C@H](COCc1ccccc1)O[C@@H]2C	none (no result: PG9 Ab binder, Rin1 Abl inh, Tb MetRS inh)
